Measured values reported in ChEMBL document CHEMBL1145564, “Discovery of N-[(3R,5R)-1-azabicyclo[3.2.1]oct-3-yl]furo[2,3-c]pyridine-5-carboxamide as an agonist of the alpha7 nicotinic acetylcholine receptor: in vitro and in vivo activity” (Bioorg Med Chem Lett, 2008).
Activity calls are given as the source filed them. The calls are words filed in the database; no cut-off is given here.

What was measured:
[1] = target: T1, Neuronal acetylcholine receptor subunit alpha-7 (Homo sapiens, UniProt P36544); experiment: Agonist activity at alpha7-5HT3 chimera expressed in human SH-EP1 cells by FLIPR assay; type: functional, cell-based
Target sequence in this assay (P36544 23-502 limits assumed): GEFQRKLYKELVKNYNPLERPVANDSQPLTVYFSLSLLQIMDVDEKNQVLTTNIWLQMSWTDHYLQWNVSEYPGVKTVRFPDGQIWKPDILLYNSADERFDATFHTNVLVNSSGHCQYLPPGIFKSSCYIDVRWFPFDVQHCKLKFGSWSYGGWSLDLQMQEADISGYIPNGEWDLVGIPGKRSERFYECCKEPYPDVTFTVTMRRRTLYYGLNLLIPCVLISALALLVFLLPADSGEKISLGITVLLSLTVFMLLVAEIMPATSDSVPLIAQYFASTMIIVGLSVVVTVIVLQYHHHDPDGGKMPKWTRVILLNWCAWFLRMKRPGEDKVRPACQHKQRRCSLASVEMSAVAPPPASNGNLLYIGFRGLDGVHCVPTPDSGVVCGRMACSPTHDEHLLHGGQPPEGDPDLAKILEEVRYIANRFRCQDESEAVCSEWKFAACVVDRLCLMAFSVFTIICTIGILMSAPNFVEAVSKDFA

[2] = Metabolic stability in rat liver microsomes assessed as hepatic extraction ratio after 30 mins; type: ADME, Microsome
How it was run: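 Rat liver microsome incubation; stability reported as fraction of compound remaining after 30 min relative to t0 concentration.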

[3] = Ratio of drug level in brain to plasma in mouse at 10 mg/kg after 60 min; type: ADME, organism-based; design: dose 10 mg/kg
How it was run: (§1)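 Mouse brain uptake: brain and plasma concentrations after a 10 mg/kg dose, ratio taken at 5 and 60 min.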

[4] = Ratio of drug level in brain to plasma in mouse at 10 mg/kg after 5 mins; type: ADME, organism-based; design: dose 10 mg/kg; how it was run: as §1
[5] = Apparent permeability from apical to basolateral side in dog MDCK cells; type: ADME, cell-based, Canis lupus familiaris
How it was run: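 MDCK monolayer permeability measured apical to basolateral, expressed as Papp (x10^-6 cm/s).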

[6] = target: Neuronal acetylcholine receptor subunit alpha-7 (Rattus norvegicus, UniProt Q05941); experiment: Displacement of [3H]MLA from alpha-7 nACh receptor in rat brain; type: tissue-based
Sequence of Neuronal acetylcholine receptor subunit alpha-7 (Rattus norvegicus, UniProt Q05941) (Q05941 whole entry): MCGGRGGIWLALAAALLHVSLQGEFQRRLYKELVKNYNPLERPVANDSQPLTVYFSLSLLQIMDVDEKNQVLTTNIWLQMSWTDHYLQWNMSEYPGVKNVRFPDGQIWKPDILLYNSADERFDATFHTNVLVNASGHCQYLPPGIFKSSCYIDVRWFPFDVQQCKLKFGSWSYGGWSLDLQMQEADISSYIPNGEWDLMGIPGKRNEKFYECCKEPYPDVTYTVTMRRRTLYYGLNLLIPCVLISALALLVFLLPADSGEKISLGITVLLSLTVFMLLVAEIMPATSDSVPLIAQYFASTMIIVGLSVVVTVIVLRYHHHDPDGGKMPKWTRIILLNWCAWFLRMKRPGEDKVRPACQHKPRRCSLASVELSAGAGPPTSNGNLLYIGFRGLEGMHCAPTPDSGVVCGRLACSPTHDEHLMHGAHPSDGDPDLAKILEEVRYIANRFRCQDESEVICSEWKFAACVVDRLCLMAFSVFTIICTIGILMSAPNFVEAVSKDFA
How it was run: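 Rat brain homogenate binding with [3H]MLA; individual Ki values, mean ± SEM reported when more than 3 measurements.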

Rattus norvegicus [7] = experiment: Reversal of amphetamine-induced auditory gating deficit in sc dosed rat auditory sensory gating model; type: functional
How it was run: (§2)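 Rats given amphetamine 1 mg/kg iv to disrupt gating, then test drug sc (0.01–1.0 mg/kg, n = 6-9). Gating is the conditioning/test EEG field potential ratio from paired tones at 0.5 Hz, monitored 30 min, expressed as % reversal. Brain and plasma levels taken about 37 min post-dose.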

[8] = target: Neuronal acetylcholine receptor; alpha4/beta2 (Rattus norvegicus) (UniProt P09483+P12390); experiment: Displacement of [3H][…] from alpha-4-beta-2 nACh receptor in rat brain at 1 uM; type: tissue-based
How it was run: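 Rat brain homogenate binding using [3H][…]; percent block at 1 µM.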

[9] = Toxicity in dog ECG model assessed as drug level causing no observable adverse effects; type: organism-based, Canis lupus familiaris; details: in vivo, read-out: Activity
How it was run: (§3)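 Acute dog ECG cardiovascular safety study; no-observable-adverse-effect dose set, with Cmax measured at that dose.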

[10] = Half life in Sprague-Dawley rat at 5 mg/kg, po; type: ADME, organism-based; design: dose 5 mg/kg, route oral; details: in vivo
How it was run: (§4)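 Sprague-Dawley rats given a single 5.0 mg/kg oral dose; pharmacokinetic parameters derived from plasma.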

[11] = Oral bioavailability in Sprague-Dawley rat at 5 mg/kg; type: ADME, organism-based; details: in vivo; how it was run: as §4
[12] = target: T2, Muscarinic acetylcholine receptor M1 (Homo sapiens) (UniProt P11229); experiment: Displacement of [3H]pirenzepine from human muscarinic M1 receptor expressed in CHO cells at 10 uM; type: cell-based
T2 sequence (whole entry): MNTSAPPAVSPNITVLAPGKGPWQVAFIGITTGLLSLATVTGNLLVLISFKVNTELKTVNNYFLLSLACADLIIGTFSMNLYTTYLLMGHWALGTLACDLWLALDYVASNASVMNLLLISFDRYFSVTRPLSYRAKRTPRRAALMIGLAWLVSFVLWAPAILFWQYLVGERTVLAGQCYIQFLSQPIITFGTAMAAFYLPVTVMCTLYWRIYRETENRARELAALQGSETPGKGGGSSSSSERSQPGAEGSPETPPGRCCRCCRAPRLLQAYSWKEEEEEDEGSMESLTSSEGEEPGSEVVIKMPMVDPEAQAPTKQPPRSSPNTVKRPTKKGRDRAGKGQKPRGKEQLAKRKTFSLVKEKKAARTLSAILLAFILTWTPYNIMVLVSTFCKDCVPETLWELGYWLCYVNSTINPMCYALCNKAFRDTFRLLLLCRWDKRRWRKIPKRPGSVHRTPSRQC
How it was run: (§5)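 Human muscarinic receptors in transfected CHO cells; radioligands [3H]pirenzepine (M1), [3H]AF-DX 384 (M2), [3H]DAMP (M3); percent block at 10 µM.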

hERG (KCNH2) = hERG (KCNH2) (Homo sapiens, UniProt Q12809); experiment: Inhibition of human ERG expressed in HEK293 cells at 20 uM; type: cell-based; details: HEK293 cells that express hERG
Sequence of hERG (KCNH2) (Q12809 whole entry): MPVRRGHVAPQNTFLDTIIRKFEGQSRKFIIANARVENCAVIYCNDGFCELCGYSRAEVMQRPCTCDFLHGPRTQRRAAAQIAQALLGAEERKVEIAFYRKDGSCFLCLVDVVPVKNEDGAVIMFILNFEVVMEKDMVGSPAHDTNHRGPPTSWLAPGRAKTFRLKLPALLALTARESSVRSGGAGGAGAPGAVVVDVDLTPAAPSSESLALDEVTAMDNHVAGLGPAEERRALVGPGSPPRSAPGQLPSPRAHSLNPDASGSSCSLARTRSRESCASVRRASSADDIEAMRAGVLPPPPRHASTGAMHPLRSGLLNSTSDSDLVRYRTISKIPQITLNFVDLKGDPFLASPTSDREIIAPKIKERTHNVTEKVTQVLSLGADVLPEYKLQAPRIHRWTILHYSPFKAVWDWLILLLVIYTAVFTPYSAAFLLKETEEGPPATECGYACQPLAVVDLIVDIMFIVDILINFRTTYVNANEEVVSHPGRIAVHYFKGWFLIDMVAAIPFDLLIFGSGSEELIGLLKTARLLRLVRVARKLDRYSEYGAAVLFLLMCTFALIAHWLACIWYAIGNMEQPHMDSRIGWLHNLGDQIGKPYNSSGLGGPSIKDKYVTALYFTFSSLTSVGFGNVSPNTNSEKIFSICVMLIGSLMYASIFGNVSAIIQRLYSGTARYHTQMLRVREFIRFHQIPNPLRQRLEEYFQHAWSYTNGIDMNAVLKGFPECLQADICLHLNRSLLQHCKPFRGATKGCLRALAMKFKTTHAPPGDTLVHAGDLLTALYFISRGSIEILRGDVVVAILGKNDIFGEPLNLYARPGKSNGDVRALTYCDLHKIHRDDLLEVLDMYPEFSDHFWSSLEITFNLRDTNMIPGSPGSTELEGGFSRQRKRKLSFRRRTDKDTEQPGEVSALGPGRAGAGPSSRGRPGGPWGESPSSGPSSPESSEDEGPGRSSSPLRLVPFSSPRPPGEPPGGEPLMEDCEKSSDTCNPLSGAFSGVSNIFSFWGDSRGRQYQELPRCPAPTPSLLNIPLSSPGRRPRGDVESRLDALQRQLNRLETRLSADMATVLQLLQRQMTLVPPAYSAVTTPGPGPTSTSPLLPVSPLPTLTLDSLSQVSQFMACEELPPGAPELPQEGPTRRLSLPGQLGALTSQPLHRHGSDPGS
How it was run: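 Patch-clamp on hERG current (IKr) in HEK cells; percent inhibition at 20 µM; aqueous solubility checked by HPLC in pH 7 buffer.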

[13] = Clearance in Sprague-Dawley rat at 5 mg/kg, po; type: ADME, organism-based; design: dose 5 mg/kg, route oral; details: in vivo; how it was run: as §4
[14] = target: T3, Muscarinic acetylcholine receptor M2 (Homo sapiens) (UniProt P08172); experiment: Displacement of [3H]AF-DX384 from human muscarinic M2 receptor expressed in CHO cells at 10 uM; type: cell-based; how it was run: as §5
T3 sequence (whole entry): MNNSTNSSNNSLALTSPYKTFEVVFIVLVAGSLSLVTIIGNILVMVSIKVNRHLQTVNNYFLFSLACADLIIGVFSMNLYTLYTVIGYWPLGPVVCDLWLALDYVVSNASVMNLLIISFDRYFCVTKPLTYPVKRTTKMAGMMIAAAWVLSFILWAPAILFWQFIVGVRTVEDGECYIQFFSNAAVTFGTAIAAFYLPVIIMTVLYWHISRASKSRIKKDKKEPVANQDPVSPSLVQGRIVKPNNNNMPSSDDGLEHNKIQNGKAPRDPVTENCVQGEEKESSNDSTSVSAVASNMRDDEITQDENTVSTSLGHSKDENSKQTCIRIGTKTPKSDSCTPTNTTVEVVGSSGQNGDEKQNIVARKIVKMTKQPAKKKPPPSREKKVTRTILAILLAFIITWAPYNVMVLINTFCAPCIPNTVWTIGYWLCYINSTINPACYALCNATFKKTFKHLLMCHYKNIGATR

[15] = target: T4, 5-hydroxytryptamine receptor 3A (Rattus norvegicus, UniProt P35563); experiment: Binding affinity to rat 5HT3 receptor
T4 sequence (P35563 whole entry): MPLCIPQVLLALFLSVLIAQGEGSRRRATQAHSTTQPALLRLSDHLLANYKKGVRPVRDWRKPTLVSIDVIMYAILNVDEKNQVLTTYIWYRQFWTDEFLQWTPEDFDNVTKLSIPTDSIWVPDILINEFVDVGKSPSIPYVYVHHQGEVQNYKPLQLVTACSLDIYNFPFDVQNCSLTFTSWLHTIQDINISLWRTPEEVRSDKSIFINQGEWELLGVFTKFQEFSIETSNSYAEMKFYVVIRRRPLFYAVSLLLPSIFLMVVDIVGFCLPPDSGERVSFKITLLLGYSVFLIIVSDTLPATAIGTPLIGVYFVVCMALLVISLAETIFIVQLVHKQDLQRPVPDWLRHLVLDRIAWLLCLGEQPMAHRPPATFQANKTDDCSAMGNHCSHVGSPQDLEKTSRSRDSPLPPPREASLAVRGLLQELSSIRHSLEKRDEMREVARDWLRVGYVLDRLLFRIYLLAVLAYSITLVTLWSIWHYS

Brain [16] = experiment: Drug level in rat brain at 1 mg/kg, sc; type: ADME, organism-based; design: dose 1 mg/kg, route subcutaneous; details: in vivo, read-out: Drug uptake; how it was run: as §2
Brain [17] = experiment: Drug level in rat brain at 0.1 mg/kg, sc; type: ADME, organism-based; design: dose 0.1 mg/kg, route subcutaneous; details: in vivo; how it was run: as §2
Plasma [18] = experiment: Drug level in rat plasma at 0.1 mg/kg, sc; type: ADME, organism-based; design: dose 0.1 mg/kg, route subcutaneous; details: in vivo; how it was run: as §2
[19] = Cmax in dog ECG model; type: ADME, organism-based, Canis lupus familiaris; details: in vivo; how it was run: as §3
[20] = target: Muscarinic acetylcholine receptor M3 (Homo sapiens) (UniProt P20309); experiment: Displacement of [3H]DAMP from human muscarinic M3 receptor expressed in CHO cells at 10 uM; type: cell-based; how it was run: as §5
Sequence of Muscarinic acetylcholine receptor M3 (Homo sapiens) (P20309 whole entry, looked up): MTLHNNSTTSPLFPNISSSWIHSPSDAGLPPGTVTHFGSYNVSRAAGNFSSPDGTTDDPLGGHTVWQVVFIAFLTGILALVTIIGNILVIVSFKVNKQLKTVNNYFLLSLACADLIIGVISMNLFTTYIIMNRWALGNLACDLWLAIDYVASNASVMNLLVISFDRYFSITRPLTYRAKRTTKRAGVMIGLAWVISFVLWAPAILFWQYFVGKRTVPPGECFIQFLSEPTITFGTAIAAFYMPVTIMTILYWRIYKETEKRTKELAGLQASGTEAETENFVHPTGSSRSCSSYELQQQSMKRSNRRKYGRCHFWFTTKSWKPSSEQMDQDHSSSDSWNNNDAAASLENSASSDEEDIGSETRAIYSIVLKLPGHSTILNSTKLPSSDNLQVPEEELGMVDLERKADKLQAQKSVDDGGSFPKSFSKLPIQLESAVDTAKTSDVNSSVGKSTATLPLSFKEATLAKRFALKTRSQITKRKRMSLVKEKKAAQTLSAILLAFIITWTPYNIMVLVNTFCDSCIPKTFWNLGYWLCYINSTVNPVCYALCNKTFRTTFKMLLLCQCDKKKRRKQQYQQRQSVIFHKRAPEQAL

Brain [21] = experiment: Drug level in rat brain at 0.01 mg/kg, sc; type: ADME, organism-based; design: dose 0.01 mg/kg, route subcutaneous; details: in vivo, read-out: Drug uptake; how it was run: as §2
Rattus norvegicus [22] = experiment: Volume of distribution at steady state in Sprague-Dawley rat at 5 mg/kg, po; type: ADME, organism-based; design: dose 5 mg/kg, route oral; details: in vivo; how it was run: as §4
[23] = target: T1, Neuronal acetylcholine receptor subunit alpha-7; experiment: Displacement of [3H]MLA from alpha-7 nACh receptor in human IMR32 cells; type: cell-based, IMR-32
Target sequence in this assay (P36544 whole entry): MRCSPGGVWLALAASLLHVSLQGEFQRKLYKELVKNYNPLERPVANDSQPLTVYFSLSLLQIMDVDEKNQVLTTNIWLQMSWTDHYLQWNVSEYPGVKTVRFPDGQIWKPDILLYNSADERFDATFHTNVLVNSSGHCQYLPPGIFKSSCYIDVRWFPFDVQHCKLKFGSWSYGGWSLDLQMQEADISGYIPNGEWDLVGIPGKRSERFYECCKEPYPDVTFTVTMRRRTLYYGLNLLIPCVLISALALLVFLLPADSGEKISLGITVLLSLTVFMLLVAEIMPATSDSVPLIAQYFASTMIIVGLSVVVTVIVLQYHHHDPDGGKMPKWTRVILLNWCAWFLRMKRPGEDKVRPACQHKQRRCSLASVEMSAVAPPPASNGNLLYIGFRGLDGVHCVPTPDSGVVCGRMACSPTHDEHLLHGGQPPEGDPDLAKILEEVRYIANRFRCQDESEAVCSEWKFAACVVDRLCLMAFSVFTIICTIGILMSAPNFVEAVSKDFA

Rattus norvegicus [24] = experiment: Reversal of amphetamine-induced auditory gating deficit in rat at 1 mg/kg, sc twice daily for 6 days; type: functional, organism-based; design: dose 1 mg/kg
How it was run: (§6)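 Rats dosed sc twice daily for 6 days with drug 1 mg/kg or 0.9% saline vehicle (n = 8). On day 7, amphetamine-induced gating deficit challenged with acute drug 1 mg/kg sc; brain and plasma exposures measured.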

Plasma [25] = experiment: Drug level in rat plasma at 0.01 mg/kg, sc; type: ADME, organism-based; design: dose 0.01 mg/kg, route subcutaneous; details: in vivo; how it was run: as §2
[26] = Drug level in rat plasma at 0.24 mg/kg, iv after 30 mins; type: ADME, organism-based; design: dose 0.24 mg/kg, route intravenous
Plasma [27] = experiment: Drug level in rat plasma at 1 mg/kg, sc; type: ADME, organism-based; design: dose 1 mg/kg, route subcutaneous; details: in vivo; how it was run: as §2
[28] = Drug level in rat brain at 1 mg/kg, sc twice daily for 6 days; type: ADME, organism-based; design: dose 1 mg/kg, route subcutaneous; details: read-out: Drug uptake; how it was run: as §6
[29] = Drug level in rat plasma at 1 mg/kg, sc twice daily for 6 days; type: ADME, organism-based; design: dose 1 mg/kg, route subcutaneous; how it was run: as §6
[30] = Metabolic stability in human liver microsomes assessed as half life; type: ADME, Microsome
Rattus norvegicus [31] = experiment: Reversal of amphetamine-induced auditory gating deficit in iv dosed rat auditory sensory gating model; details: read-out: MED
Plasma [32] = experiment: Fraction unbound in human plasma at 0.100 ug/mL; type: ADME, cell-free
How it was run: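 Human plasma protein binding as fraction unbound, measured at drug concentration 0.100 µg/mL.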

O=C(N[C@@H]1C[C@H]2CCN(C2)C1)c1ccc2ncsc2c1
EC50 [1]: 182 nM
hepatic extraction ratio at 0.5 h [2]: < 0.27
Kp at 1 h [3]: 0.33
Kp at 5 min [4]: 0.02
Papp A→B [5]: 0.2 ×10⁻⁶ cm/s
Ki [6]: 21 nM

O=C(N[C@@H]1C[C@H]2CCN(C2)C1)c1ccc2c(c1)OCCO2
EC50 [1]: 430 nM
hepatic extraction ratio at 0.5 h [2]: 0.74
Ki [6]: 29 nM

O=C(N[C@@H]1C[C@H]2CCN(C2)C1)c1cc2ccoc2cn1
Activity (Rattus norvegicus [7]): Dose-dependent effect
minimal effective dose (Rattus norvegicus [7]; read-out: MED): 0.1 mg/kg
Activity [8]: < 1%
NOAEL [9]: 40 mg/kg
half-life [10]: 48 min
bioavailability [11]: 40%
Activity [12]: 16%
inhibition at 20 µM (hERG (KCNH2)): 25%
CL/F [13]: 72 mL/min/kg
EC50 [1]: 46 nM
Activity [14]: 25%
Ki [15]: 350 nM
concentration (Brain [16]): 1200 nM
concentration (Brain [17]): 47 nM
concentration (Plasma [18]): 60 nM
Cmax [19]: 22000 nM
Activity [20]: 15%
concentration (Brain [21]): 5.3 nM
Kp at 1 h [3]: 1.88
Kp at 5 min [4]: 1.52
Vdss (Rattus norvegicus [22]): 2.4 L/kg
Ki [23]: 9 nM
Papp A→B [5]: 21 ×10⁻⁶ cm/s
Activity (Rattus norvegicus [24]): Active
Ki [6]: 2.9 nM
concentration (Plasma [25]): 12 nM
concentration at 0.5 h [26]: 130 nM
concentration (Plasma [27]): 1100 nM
concentration at 144 h [28]: 350 nM
concentration at 144 h [29]: 490 nM
half-life [30]: > 120 min

O=C(N[C@@H]1C[C@H]2CCN(C2)C1)c1ccc(Cl)cc1
EC50 [1]: 190 nM
hepatic extraction ratio at 0.5 h [2]: 0.37

O=C(N[C@H]1CN2CCC1CC2)c1cc2ccoc2cn1 [PHA-543613]
Activity [8]: 13%
half-life [10]: 36 min
Activity [12]: 16%
CL/F [13]: 33 mL/min/kg
Activity [14]: 23%
Ki [15]: 630 nM
minimal effective dose (Rattus norvegicus [31]): 0.24 mg/kg
Cmax [19]: 3800 nM
Activity [20]: 33%
fraction unbound (Plasma [32]): 0.83
Kp at 1 h [3]: 1.5
Kp at 5 min [4]: 1.5
Vdss (Rattus norvegicus [22]): 1.8 L/kg
Papp A→B [5]: 34 ×10⁻⁶ cm/s
Ki [6]: 9 nM
half-life [30]: > 120 min

O=C(N[C@@H]1C[C@H]2CCN(C2)C1)c1cc2sccc2cn1
EC50 [1]: 70 nM
hepatic extraction ratio at 0.5 h [2]: 0.71
Ki [6]: 7 nM

O=C(N[C@@H]1C[C@H]2CCN(C2)C1)c1cc2cccn2cn1
EC50 [1]: 129 nM
hepatic extraction ratio at 0.5 h [2]: 0.86
Ki [6]: 14 nM

O=C(N[C@H]1CN2CCC1CC2)c1ccc(Cl)cc1 [PNU-282987]
EC50 [1]: 128 nM
hepatic extraction ratio at 0.5 h [2]: < 0.27

O=C(N[C@@H]1C[C@H]2CCN(C2)C1)c1ccc2occc2c1
EC50 [1]: 81 nM
hepatic extraction ratio at 0.5 h [2]: < 0.27
Kp at 1 h [3]: 1.15
Kp at 5 min [4]: 0.27
Papp A→B [5]: 3.8 ×10⁻⁶ cm/s
Ki [6]: 6.2 nM
